{"source": "ChEMBL document CHEMBL2417404", "about": "“Synthesis and structure-activity relationship (SAR) of 2-methyl-4-oxo-3-oxetanylcarbamic acid esters, a class of potent N-acylethanolamine acid amidase (NAAA) inhibitors” (J Med Chem, 2013)", "key": {"[1]": {"target": "T1, N-acylethanolamine-hydrolyzing acid amidase (Rattus norvegicus, UniProt Q5KTC7)", "T1 sequence (Q5KTC7 whole entry)": "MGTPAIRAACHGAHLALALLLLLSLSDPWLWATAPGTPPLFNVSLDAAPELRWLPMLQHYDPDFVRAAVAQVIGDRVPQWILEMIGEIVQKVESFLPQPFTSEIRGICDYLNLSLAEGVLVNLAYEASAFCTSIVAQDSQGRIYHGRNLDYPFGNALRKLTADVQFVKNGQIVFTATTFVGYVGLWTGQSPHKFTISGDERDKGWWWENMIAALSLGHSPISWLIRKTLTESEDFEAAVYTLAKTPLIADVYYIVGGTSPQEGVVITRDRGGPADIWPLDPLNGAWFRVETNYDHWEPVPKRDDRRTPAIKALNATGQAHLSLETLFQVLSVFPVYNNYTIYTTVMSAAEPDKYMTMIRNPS", "assay": "Inhibition of Sprague Dawley rat lung native NAAA enzyme using heptadecenoylethanolamide as substrate preincubated for 30 mins followed by substrate addition measured after 30 mins by UPLC-MS analysis; call rule not given here", "in_short": "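Native enzyme from lungs of male Sprague-Dawley rats (275-300 g). Lungs were homogenized in 20 mM Tris-HCl pH 7.4 with 0.32 M sucrose, spun at 800g, then the supernatant at 12000g. The pellet was freeze/thawed in PBS, and the final 105000g pellet was used. Protein (10 μg) was preincubated with compound or vehicle for 30 min at 37 °C in NaH2PO4/citrate buffer pH 4.5 with 0.1% Triton X-100 and 3 mM DTT. Then 50 μM substrate, 37 °C, 30 min, duplicates. Heptadecenoic acid quantified against heptadecanoic acid internal standard. IC50 by fixed-slope nonlinear regression.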"}, "[2]": {"target": "T2, Acid ceramidase (Rattus norvegicus) (UniProt Q6P7S1)", "T2 sequence (whole entry)": "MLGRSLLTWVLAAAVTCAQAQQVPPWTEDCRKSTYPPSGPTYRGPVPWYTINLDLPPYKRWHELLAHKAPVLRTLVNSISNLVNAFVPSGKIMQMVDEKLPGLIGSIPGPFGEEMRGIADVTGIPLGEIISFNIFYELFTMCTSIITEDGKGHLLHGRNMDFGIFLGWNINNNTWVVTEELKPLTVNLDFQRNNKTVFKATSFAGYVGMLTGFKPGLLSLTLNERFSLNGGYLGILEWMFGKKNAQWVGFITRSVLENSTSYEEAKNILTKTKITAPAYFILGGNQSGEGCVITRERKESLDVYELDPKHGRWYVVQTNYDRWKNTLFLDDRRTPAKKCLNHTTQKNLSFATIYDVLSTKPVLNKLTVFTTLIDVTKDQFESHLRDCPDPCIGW", "assay": "Inhibition of rat lung acid ceramidase overexpressed in HEK293 cells using N-Lauroyl ceramide as substrate preincubated at 10 uM for 30 mins followed by substrate addition by LC-MS analysis", "assay_type": "cell-based", "in_short": "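Enzyme (25 μg) from HEK293 cells overexpressing rat AC was preincubated with compound for 30 min at 37 °C in 100 mM NaH2PO4, 100 mM trisodium citrate, 0.1% Triton X-100, 3 mM DTT, pH 4.5. Then 100 μM N-lauroyl ceramide was added. Lauric acid (m/z 199) was measured by negative-ion LC-MS with heptadecanoic acid (m/z 269) as internal standard.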"}, "[3]": {"target": "T3, Fatty-acid amide hydrolase 1 (Rattus norvegicus) (UniProt P97612)", "T3 sequence (whole entry)": "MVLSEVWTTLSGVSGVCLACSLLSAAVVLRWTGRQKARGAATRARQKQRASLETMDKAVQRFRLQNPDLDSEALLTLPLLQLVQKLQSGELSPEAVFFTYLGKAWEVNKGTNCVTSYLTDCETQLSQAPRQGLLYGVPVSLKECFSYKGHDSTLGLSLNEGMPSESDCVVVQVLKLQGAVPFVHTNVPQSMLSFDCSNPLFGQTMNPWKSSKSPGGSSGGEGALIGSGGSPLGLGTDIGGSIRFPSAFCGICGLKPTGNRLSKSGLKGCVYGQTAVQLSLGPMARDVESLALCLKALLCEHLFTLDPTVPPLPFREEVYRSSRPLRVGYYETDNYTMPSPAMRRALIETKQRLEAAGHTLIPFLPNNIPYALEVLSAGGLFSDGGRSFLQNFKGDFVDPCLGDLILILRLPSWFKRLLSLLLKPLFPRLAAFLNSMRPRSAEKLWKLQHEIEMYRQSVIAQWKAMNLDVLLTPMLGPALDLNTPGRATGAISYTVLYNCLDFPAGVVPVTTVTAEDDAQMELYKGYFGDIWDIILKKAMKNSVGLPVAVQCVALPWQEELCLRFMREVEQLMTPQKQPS", "assay": "Inhibition of rat brain FAAH using [3H]anandamide as substrate preincubated at 10 uM for 10 mins followed by substrate addition by liquid scintillation counting", "in_short": "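Rat brain homogenate (50 μg protein) was preincubated with compound for 10 min. Then 30 min at 37 °C with 1 μM cold AEA plus 0.6 nM [3H]AEA in 50 mM Tris pH 7.4 containing 0.05% fatty-acid-free BSA. Stopped with cold CHCl3/MeOH 1:1, and the aqueous phase was counted.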"}, "[4]": {"assay": "Selectivity ratio of IC50 for rat NAAA to IC50 for human NAAA"}, "[5]": {"target": "T4, N-acylethanolamine-hydrolyzing acid amidase (Homo sapiens, UniProt Q02083)", "T4 sequence (Q02083 whole entry)": "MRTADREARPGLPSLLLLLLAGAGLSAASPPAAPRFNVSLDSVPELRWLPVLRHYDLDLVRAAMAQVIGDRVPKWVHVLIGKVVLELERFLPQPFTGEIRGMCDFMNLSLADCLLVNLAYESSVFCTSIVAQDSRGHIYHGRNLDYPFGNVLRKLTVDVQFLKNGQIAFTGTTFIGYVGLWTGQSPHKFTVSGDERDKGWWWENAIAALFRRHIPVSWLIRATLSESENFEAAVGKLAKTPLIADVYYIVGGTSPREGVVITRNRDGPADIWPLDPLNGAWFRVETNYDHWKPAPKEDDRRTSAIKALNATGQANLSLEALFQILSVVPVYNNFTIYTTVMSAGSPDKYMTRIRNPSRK", "assay": "Inhibition of C-terminal His-6-tagged recombinant human spleen NAAA enzyme expressed in HEK293 cells", "assay_type": "cell-based", "in_short": "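Stable HEK293 clone (G418 selection) expressing h-NAAA; cell pellets sonicated, then membrane fraction prepared by centrifugation with a freeze/thaw step. 10 μg protein preincubated 30 min at 37 °C with inhibitor in citrate/phosphate buffer pH 4.5 (0.1% Triton X-100, 3 mM DTT). Duplicates then given 50 μM 10-cis-heptadecenoylethanolamide for 30 min at 37 °C. Heptadecenoic acid measured by UPLC-MS; IC50 from fixed-slope nonlinear regression.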"}}}
{"smiles": "CC(CCCCc1ccccc1)OC(=O)N[C@H]1C(=O)O[C@H]1C", "note": "(mixture of isomers)", "values": [{"measurement": "IC50", "setting": "[1]; read-out: IC50", "result": 0.029, "unit": "µM"}]}
{"smiles": "C[C@@H]1OC(=O)[C@@H]1NC(=O)OCCCc1ccccc1", "values": [{"measurement": "IC50", "setting": "[1]; read-out: IC50", "result": 0.09, "unit": "µM"}]}
{"smiles": "CCCCCOC(=O)N[C@H]1C(=O)O[C@H]1C", "values": [{"measurement": "IC50", "setting": "[1]; read-out: IC50", "result": 0.76, "unit": "µM"}]}
{"smiles": "CC(CCCCc1ccccc1)OC(=O)N[C@H]1C(=O)O[C@H]1C", "note": "(single isomer, unassigned; diastereomer 2)", "values": [{"measurement": "IC50", "setting": "[1]; read-out: IC50", "result": 5.1, "unit": "µM"}]}
{"smiles": "C[C@@H]1OC(=O)[C@@H]1NC(=O)OCc1ccc(-c2ccccc2)cc1", "values": [{"measurement": "inhibition", "setting": "[2]", "result": 30, "unit": "%"}, {"measurement": "inhibition", "setting": "[3]", "result": "< 10", "unit": "%"}]}
{"smiles": "C[C@@H]1OC(=O)[C@@H]1NC(=O)OCCCCCc1ccccc1", "values": [{"measurement": "inhibition", "setting": "[2]", "result": "< 10", "unit": "%"}, {"measurement": "Ratio IC50", "setting": "[4]", "result": 2}, {"measurement": "inhibition", "setting": "[3]", "result": "< 10", "unit": "%"}]}
{"smiles": "CC(C)C(CCCCc1ccccc1)OC(=O)N[C@H]1C(=O)O[C@H]1C", "note": "(stereo partly drawn)", "values": [{"measurement": "IC50", "setting": "[1]; read-out: IC50", "result": 0.08, "unit": "µM"}]}
{"smiles": "CC(C)C(CCCCc1ccccc1)OC(=O)N[C@H]1C(=O)O[C@H]1C", "note": "(single isomer, unassigned; diastereomer 2)", "values": [{"measurement": "IC50", "setting": "[1]; read-out: IC50", "result": 12.2, "unit": "µM"}]}
{"smiles": "C[C@@H]1OC(=O)[C@@H]1NC(=O)OCc1cccc(-c2ccccc2)c1", "values": [{"measurement": "IC50", "setting": "[1]; read-out: IC50", "result": 23, "unit": "µM"}]}
{"smiles": "C[C@H]1OC(=O)[C@@H]1NC(=O)OCCCCCc1ccccc1", "values": [{"measurement": "IC50", "setting": "[1]; read-out: IC50", "result": 0.02, "unit": "µM"}]}
{"smiles": "CC(CCCCc1ccccc1)OC(=O)N[C@H]1C(=O)O[C@H]1C", "note": "(single isomer, unassigned; diastereomer 1)", "values": [{"measurement": "IC50", "setting": "[1]; read-out: IC50", "result": 0.018, "unit": "µM"}]}
{"smiles": "CCCCCCCC(C)OC(=O)N[C@H]1C(=O)O[C@H]1C", "note": "(mixture of isomers)", "values": [{"measurement": "IC50", "setting": "[1]; read-out: IC50", "result": 0.06, "unit": "µM"}]}
{"smiles": "C[C@@H]1OC(=O)[C@@H]1N(C)C(=O)OCCCCCc1ccccc1", "values": [{"measurement": "IC50", "setting": "[1]", "result": "Not Active"}]}
{"smiles": "C[C@@H]1OC(=O)[C@@H]1NC(=O)OCCCCCC1CCCCC1", "values": [{"measurement": "IC50", "setting": "[1]; read-out: IC50", "result": 0.013, "unit": "µM"}, {"measurement": "inhibition", "setting": "[2]", "result": "< 10", "unit": "%"}, {"measurement": "Ratio IC50", "setting": "[4]", "result": 2}, {"measurement": "inhibition", "setting": "[3]", "result": "< 10", "unit": "%"}]}
{"smiles": "CCCCCCC[C@H](C)OC(=O)N[C@H]1C(=O)O[C@H]1C", "values": [{"measurement": "inhibition", "setting": "[2]", "result": 45, "unit": "%"}, {"measurement": "Ratio IC50", "setting": "[4]", "result": 2}, {"measurement": "inhibition", "setting": "[3]", "result": 19, "unit": "%"}]}
{"smiles": "C[C@@H]1OC(=O)[C@@H]1NC(=O)OCCCOCc1ccccc1", "values": [{"measurement": "IC50", "setting": "[5]", "result": 0.02, "unit": "µM"}, {"measurement": "inhibition", "setting": "[2]", "result": "< 10", "unit": "%"}, {"measurement": "Ratio IC50", "setting": "[4]", "result": 2}, {"measurement": "inhibition", "setting": "[3]", "result": "< 10", "unit": "%"}]}
{"smiles": "CCCCCCC[C@@H](C)OC(=O)N[C@H]1C(=O)O[C@H]1C", "values": [{"measurement": "IC50", "setting": "[1]; read-out: IC50", "result": 0.27, "unit": "µM"}]}
